Experimental data from ChEMBL document CHEMBL1123417, “New structure-activity relationships of the quinolone antibacterials using the target enzyme. The development and application of a DNA gyrase assay” (J Med Chem, 1986).
≈ marks a conversion by molar mass, not a printed value.

These compounds were tested on Staphylococcus aureus (assay: Antibacterial activity against Staphylococcus aureus (H228)). Conditions: not given.

MIC [µg/mL]	SMILES
1.6 (≈ 4.79 µM)	CNn1cc(C(=O)O)c(=O)c2cc(F)c(N3CCN(C)CC3)cc21 [AMIFLOXACIN]
0.2 (≈ 0.655 µM)	CCn1cc(C(=O)O)c(=O)c2cc(F)c(N3CCCC3)nc21
12.5 (≈ 47.3 µM)	CCn1cc(C(=O)O)c(=O)c2cc(F)c(NC)cc21
0.006 (≈ 0.0178 µM)	CCn1cc(C(=O)O)c(=O)c2cc(F)c(N3CCSCC3)cc21

The remaining lines, values behind:

SMILES	MIC [µg/mL]
COn1cc(C(=O)O)c(=O)c2cc3c(cc21)OCO3 [MILOXACIN]	6.3 (≈ 23.9 µM)
CCn1cc(C(=O)O)c(=O)c2cc(F)c(N3CCSC3)nc21	0.05 (≈ 0.155 µM)
CCn1cc(C(=O)O)c(=O)c2cc(F)c(-n3cccc3)cc21 [IRLOXACIN]	0.4 (≈ 1.33 µM)
CCn1cc(C(=O)O)c(=O)c2cc([N+](=O)[O-])ccc21	> 100
CCn1cc(C(=O)O)c(=O)c2ccc(-c3ccncc3)cc21 [ROSOXACIN]	0.4 (≈ 1.36 µM)

What follows are compounds tested on Escherichia coli (assay: Antibacterial activity against Escherichia coli (H560)). Conditions: not given.

MIC [µg/mL]	SMILES
0.4 (≈ 1.31 µM)	CCn1cc(C(=O)O)c(=O)c2cc(F)c(N3CCCC3)nc21
3.1 (≈ 11.7 µM)	CCn1cc(C(=O)O)c(=O)c2cc(F)c(NC)cc21
0.1 (≈ 0.297 µM)	CCn1cc(C(=O)O)c(=O)c2cc(F)c(N3CCSCC3)cc21

The next lines start with the compound.

SMILES	MIC [µg/mL]
COn1cc(C(=O)O)c(=O)c2cc3c(cc21)OCO3 [MILOXACIN]	0.4 (≈ 1.52 µM)
CCn1cc(C(=O)O)c(=O)c2cc(F)c(N3CCSC3)nc21	0.4 (≈ 1.24 µM)
CCn1cc(C(=O)O)c(=O)c2cc(F)c(-n3cccc3)cc21 [IRLOXACIN]	1.6 (≈ 5.33 µM)
CCn1cc(C(=O)O)c(=O)c2cc([N+](=O)[O-])ccc21	50 (≈ 191 µM)
CCn1cc(C(=O)O)c(=O)c2ccc(-c3ccncc3)cc21 [ROSOXACIN]	0.2 (≈ 0.68 µM)

What follows are compounds tested against DNA gyrase (Escherichia coli) (UniProt P0AES6+P0AES4) (assay: not given). Conditions: not given.

gyrase cleavage conc [µg/mL]	SMILES
2.5	CCn1cc(C(=O)O)c(=O)c2cc(F)c(N3CCCC3)nc21
18	CCn1cc(C(=O)O)c(=O)c2cc(F)c(NC)cc21
5	CCn1cc(C(=O)O)c(=O)c2cc(F)c(N3CCSCC3)cc21

Second part, the compound before the results:

SMILES	gyrase cleavage conc [µg/mL]
COn1cc(C(=O)O)c(=O)c2cc3c(cc21)OCO3 [MILOXACIN]	10
CCn1cc(C(=O)O)c(=O)c2cc(F)c(N3CCSC3)nc21	5
CCn1cc(C(=O)O)c(=O)c2cc(F)c(-n3cccc3)cc21 [IRLOXACIN]	2.5
CCn1cc(C(=O)O)c(=O)c2cc([N+](=O)[O-])ccc21	> 100
CCn1cc(C(=O)O)c(=O)c2ccc(-c3ccncc3)cc21 [ROSOXACIN]	2.5

The compounds below were run on Escherichia coli (assay: Antibacterial activity against Escherichia coli (vogel)). Conditions: not given.

MIC [µg/mL]	SMILES
0.1 (≈ 0.299 µM)	CNn1cc(C(=O)O)c(=O)c2cc(F)c(N3CCN(C)CC3)cc21 [AMIFLOXACIN]
3.1 (≈ 10.2 µM)	CCn1cc(C(=O)O)c(=O)c2cc(F)c(N3CCCC3)nc21
3.1 (≈ 11.7 µM)	CCn1cc(C(=O)O)c(=O)c2cc(F)c(NC)cc21
0.1 (≈ 0.297 µM)	CCn1cc(C(=O)O)c(=O)c2cc(F)c(N3CCSCC3)cc21

The next lines start with the compound.

SMILES	MIC [µg/mL]
COn1cc(C(=O)O)c(=O)c2cc3c(cc21)OCO3 [MILOXACIN]	0.4 (≈ 1.52 µM)
CCn1cc(C(=O)O)c(=O)c2cc(F)c(N3CCSC3)nc21	0.1 (≈ 0.309 µM)
CCn1cc(C(=O)O)c(=O)c2cc(F)c(-n3cccc3)cc21 [IRLOXACIN]	1.6 (≈ 5.33 µM)
CCn1cc(C(=O)O)c(=O)c2cc([N+](=O)[O-])ccc21	12.5 (≈ 47.7 µM)
CCn1cc(C(=O)O)c(=O)c2ccc(-c3ccncc3)cc21 [ROSOXACIN]	0.2 (≈ 0.68 µM)

The compounds below were run on Pseudomonas aeruginosa (assay: Antibacterial activity against Pseudomonas aeruginosa (UI-18)). Conditions: not given.

MIC [µg/mL]	SMILES
0.8 (≈ 2.39 µM)	CNn1cc(C(=O)O)c(=O)c2cc(F)c(N3CCN(C)CC3)cc21 [AMIFLOXACIN]
6.3 (≈ 20.6 µM)	CCn1cc(C(=O)O)c(=O)c2cc(F)c(N3CCCC3)nc21
> 100	CCn1cc(C(=O)O)c(=O)c2cc(F)c(NC)cc21
0.8 (≈ 2.38 µM)	CCn1cc(C(=O)O)c(=O)c2cc(F)c(N3CCSCC3)cc21

The next lines start with the compound.

SMILES	MIC [µg/mL]
COn1cc(C(=O)O)c(=O)c2cc3c(cc21)OCO3 [MILOXACIN]	12.5 (≈ 47.5 µM)
CCn1cc(C(=O)O)c(=O)c2cc(F)c(N3CCSC3)nc21	1.6 (≈ 4.95 µM)
CCn1cc(C(=O)O)c(=O)c2cc(F)c(-n3cccc3)cc21 [IRLOXACIN]	12.5 (≈ 41.6 µM)
CCn1cc(C(=O)O)c(=O)c2cc([N+](=O)[O-])ccc21	> 100
CCn1cc(C(=O)O)c(=O)c2ccc(-c3ccncc3)cc21 [ROSOXACIN]	6.3 (≈ 21.4 µM)

What follows are compounds tested against DNA gyrase (Escherichia coli, UniProt P0AES4+P0AES6) (assay: Inhibitory concentration in supercoiling inhibition Escherichia coli DNA gyrase assay). Conditions: read-out: I50 (converted).
Format: protein-complex assay
Method in brief: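 Gyrase A and B subunits purified from E. coli H560, each titrated to fully supercoil relaxed Col E1 plasmid (~0.3 μg/mL). Drug in 0.1 N KOH, 40 min at 30 °C, then ATP for 10 min. SDS/proteinase K quench, 1% agarose gel, ethidium stain. Serial dilutions start at 200 μg/mL. I50 is the mean of the initial-inhibition and 100%-inhibition concentrations.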

IC50 [µM]	SMILES
18.8	CNn1cc(C(=O)O)c(=O)c2cc(F)c(N3CCN(C)CC3)cc21 [AMIFLOXACIN]
16.4	CCn1cc(C(=O)O)c(=O)c2cc(F)c(N3CCCC3)nc21

Further lines, the compound ahead of its results:

SMILES	IC50 [µM]
COn1cc(C(=O)O)c(=O)c2cc3c(cc21)OCO3 [MILOXACIN]	190
CCn1cc(C(=O)O)c(=O)c2cc(F)c(N3CCSC3)nc21	201
CCn1cc(C(=O)O)c(=O)c2cc(F)c(-n3cccc3)cc21 [IRLOXACIN]	93.2
CCn1cc(C(=O)O)c(=O)c2ccc(-c3ccncc3)cc21 [ROSOXACIN]	> 34

These compounds were tested on Streptococcus pneumoniae (assay: Antibacterial activity against Streptococcus pneumoniae (SV-1)). Conditions: not given.

MIC [µg/mL]	SMILES
12.5 (≈ 37.4 µM)	CNn1cc(C(=O)O)c(=O)c2cc(F)c(N3CCN(C)CC3)cc21 [AMIFLOXACIN]
3.1 (≈ 10.2 µM)	CCn1cc(C(=O)O)c(=O)c2cc(F)c(N3CCCC3)nc21
100 (≈ 378 µM)	CCn1cc(C(=O)O)c(=O)c2cc(F)c(NC)cc21
12.5 (≈ 37.2 µM)	CCn1cc(C(=O)O)c(=O)c2cc(F)c(N3CCSCC3)cc21

Further lines, the compound ahead of its results:

SMILES	MIC [µg/mL]
COn1cc(C(=O)O)c(=O)c2cc3c(cc21)OCO3 [MILOXACIN]	100 (≈ 380 µM)
CCn1cc(C(=O)O)c(=O)c2cc(F)c(N3CCSC3)nc21	1.6 (≈ 4.95 µM)
CCn1cc(C(=O)O)c(=O)c2cc(F)c(-n3cccc3)cc21 [IRLOXACIN]	12.5 (≈ 41.6 µM)
CCn1cc(C(=O)O)c(=O)c2cc([N+](=O)[O-])ccc21	100 (≈ 381 µM)
CCn1cc(C(=O)O)c(=O)c2ccc(-c3ccncc3)cc21 [ROSOXACIN]	12.5 (≈ 42.5 µM)

What follows are compounds tested on Klebsiella pneumoniae (assay: Antibacterial activity against Klebsiella pneumonia (MGH-2)). Conditions: not given.

MIC [µg/mL]	SMILES
0.2 (≈ 0.598 µM)	CNn1cc(C(=O)O)c(=O)c2cc(F)c(N3CCN(C)CC3)cc21 [AMIFLOXACIN]
3.1 (≈ 10.2 µM)	CCn1cc(C(=O)O)c(=O)c2cc(F)c(N3CCCC3)nc21
6.3 (≈ 23.8 µM)	CCn1cc(C(=O)O)c(=O)c2cc(F)c(NC)cc21
0.2 (≈ 0.595 µM)	CCn1cc(C(=O)O)c(=O)c2cc(F)c(N3CCSCC3)cc21

Second part, the compound before the results:

SMILES	MIC [µg/mL]
COn1cc(C(=O)O)c(=O)c2cc3c(cc21)OCO3 [MILOXACIN]	0.2 (≈ 0.76 µM)
CCn1cc(C(=O)O)c(=O)c2cc(F)c(N3CCSC3)nc21	0.4 (≈ 1.24 µM)
CCn1cc(C(=O)O)c(=O)c2cc(F)c(-n3cccc3)cc21 [IRLOXACIN]	1.6 (≈ 5.33 µM)
CCn1cc(C(=O)O)c(=O)c2cc([N+](=O)[O-])ccc21	12.5 (≈ 47.7 µM)
CCn1cc(C(=O)O)c(=O)c2ccc(-c3ccncc3)cc21 [ROSOXACIN]	0.4 (≈ 1.36 µM)
